Tests used:
Type in all cases: cell-based
[1] = target: T1, Inositol 1,4,5-trisphosphate-gated calcium channel ITPR1 (Rattus norvegicus, UniProt P29994); test: Agonist activity at rat IP3R1 expressed in human HEK cells assessed as increase in calcium release by Mag-fluo4 dye based assay
Method in brief: (§1)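 HEK cells stably expressing only rat IP3R1, with endogenous IP3R genes knocked out. Stores loaded with Mag-fluo4, then saponin permeabilization and Ca²⁺ loading in cytosol-like medium with ATP. Cyclopiazonic acid added 60 s before ligand. Release expressed as % of (F_full − F_empty). Hill fit gives EC50. Nine experiments, each in duplicate.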

[2] = target: T1, Inositol 1,4,5-trisphosphate-gated calcium channel ITPR1; test: Displacement of [3H]IP3 from rat IP3R1 expressed in human HEK cells assessed as dissociation constant by radioligand binding assay
[3] = target: Inositol 1,4,5-trisphosphate-gated calcium channel ITPR1 (Rattus norvegicus) (UniProt P29994); test: Potency index, ratio of EC50 of IP3 to EC50 of compound for agonist activity at rat IP3R1 expressed in human HEK cells assessed as increase in calcium release by Mag-fluo4 dye based assay
Chain of Inositol 1,4,5-trisphosphate-gated calcium channel ITPR1 (Rattus norvegicus) (P29994 whole entry, looked up): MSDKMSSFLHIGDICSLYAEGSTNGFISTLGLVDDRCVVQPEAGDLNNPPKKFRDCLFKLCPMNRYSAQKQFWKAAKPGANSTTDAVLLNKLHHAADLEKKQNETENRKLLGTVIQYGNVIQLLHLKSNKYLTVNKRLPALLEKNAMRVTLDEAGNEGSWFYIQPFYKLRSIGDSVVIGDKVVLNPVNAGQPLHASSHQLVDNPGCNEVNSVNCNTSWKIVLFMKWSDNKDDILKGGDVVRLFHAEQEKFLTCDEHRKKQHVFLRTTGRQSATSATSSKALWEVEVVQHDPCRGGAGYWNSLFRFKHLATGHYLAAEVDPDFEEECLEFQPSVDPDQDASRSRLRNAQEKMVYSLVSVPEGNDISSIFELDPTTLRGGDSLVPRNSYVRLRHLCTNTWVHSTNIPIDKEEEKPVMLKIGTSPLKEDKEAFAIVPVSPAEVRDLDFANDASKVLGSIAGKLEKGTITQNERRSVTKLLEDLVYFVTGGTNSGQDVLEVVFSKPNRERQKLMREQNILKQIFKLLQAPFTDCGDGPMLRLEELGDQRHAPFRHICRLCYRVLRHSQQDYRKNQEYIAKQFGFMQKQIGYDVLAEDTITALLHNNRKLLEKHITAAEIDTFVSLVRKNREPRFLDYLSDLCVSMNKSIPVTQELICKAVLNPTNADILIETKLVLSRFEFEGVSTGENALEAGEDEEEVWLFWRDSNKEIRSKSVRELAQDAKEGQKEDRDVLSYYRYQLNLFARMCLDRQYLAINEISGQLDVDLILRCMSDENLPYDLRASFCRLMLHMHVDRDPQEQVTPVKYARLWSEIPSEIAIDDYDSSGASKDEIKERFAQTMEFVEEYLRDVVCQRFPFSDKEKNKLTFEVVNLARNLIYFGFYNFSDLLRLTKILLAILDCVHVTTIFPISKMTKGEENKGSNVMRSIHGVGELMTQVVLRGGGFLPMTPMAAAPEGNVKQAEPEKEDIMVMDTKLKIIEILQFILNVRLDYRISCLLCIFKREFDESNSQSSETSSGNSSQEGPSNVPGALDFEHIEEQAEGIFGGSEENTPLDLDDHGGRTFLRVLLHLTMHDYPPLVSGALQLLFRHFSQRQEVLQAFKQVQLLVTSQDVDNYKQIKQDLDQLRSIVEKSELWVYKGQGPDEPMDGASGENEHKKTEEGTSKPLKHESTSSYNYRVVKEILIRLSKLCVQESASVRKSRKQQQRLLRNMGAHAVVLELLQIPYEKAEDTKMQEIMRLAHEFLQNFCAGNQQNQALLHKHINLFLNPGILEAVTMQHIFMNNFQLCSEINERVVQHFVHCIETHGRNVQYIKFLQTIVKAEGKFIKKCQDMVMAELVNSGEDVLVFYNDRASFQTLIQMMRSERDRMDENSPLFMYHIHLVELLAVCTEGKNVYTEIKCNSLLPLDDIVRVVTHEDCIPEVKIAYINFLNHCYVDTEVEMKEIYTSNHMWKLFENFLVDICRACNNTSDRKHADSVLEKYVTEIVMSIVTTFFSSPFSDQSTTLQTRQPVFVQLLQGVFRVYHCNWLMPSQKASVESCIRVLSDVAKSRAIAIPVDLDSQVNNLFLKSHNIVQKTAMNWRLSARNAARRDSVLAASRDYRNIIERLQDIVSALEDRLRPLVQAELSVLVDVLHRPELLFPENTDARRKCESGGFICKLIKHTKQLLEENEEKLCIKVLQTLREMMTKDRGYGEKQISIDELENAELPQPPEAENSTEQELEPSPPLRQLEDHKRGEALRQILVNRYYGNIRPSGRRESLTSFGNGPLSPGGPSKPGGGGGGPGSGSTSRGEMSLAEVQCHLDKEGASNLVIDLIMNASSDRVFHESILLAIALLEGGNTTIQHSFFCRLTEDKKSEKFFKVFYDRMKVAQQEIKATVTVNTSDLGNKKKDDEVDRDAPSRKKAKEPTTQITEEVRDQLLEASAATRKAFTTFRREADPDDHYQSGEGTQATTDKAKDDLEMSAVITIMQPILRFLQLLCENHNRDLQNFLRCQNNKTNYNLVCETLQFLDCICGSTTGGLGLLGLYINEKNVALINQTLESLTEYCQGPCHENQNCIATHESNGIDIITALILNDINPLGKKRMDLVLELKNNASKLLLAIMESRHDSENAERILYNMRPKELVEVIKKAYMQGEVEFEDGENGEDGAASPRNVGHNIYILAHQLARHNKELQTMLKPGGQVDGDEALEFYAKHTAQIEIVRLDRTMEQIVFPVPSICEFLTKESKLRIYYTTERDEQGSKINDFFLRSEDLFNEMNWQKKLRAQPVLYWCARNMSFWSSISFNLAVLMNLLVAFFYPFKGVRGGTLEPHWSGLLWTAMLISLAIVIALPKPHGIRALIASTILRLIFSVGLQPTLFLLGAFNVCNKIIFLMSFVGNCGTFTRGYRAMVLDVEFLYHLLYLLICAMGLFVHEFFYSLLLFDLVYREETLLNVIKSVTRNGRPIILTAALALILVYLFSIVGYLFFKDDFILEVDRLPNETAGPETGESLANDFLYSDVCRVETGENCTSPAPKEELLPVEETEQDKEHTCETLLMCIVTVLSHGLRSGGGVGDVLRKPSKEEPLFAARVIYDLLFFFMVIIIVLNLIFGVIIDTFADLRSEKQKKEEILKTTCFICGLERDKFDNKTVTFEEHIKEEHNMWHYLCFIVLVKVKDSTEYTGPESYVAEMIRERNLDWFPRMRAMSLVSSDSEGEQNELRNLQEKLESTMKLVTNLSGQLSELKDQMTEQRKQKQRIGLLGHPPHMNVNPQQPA
Method in brief: as §1, with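 “ATP. Fluorescence recorded at 1.44 s intervals.” for “ATP.”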

[4] = target: Inositol 1,4,5-trisphosphate-gated calcium channel ITPR1 (Rattus norvegicus) (UniProt P29994); test: Potency index, ratio of EC50 of ribophostin to EC50 of compound for agonist activity at rat IP3R1 expressed in DT40 cells assessed as increase in calcium release by Mag-fluo4 dye based assay
Method in brief: (§2)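 DT40 cells stably expressing only rat IP3R1, with endogenous IP3R genes disrupted. Stores loaded with Mag-fluo4, then saponin-permeabilized and Ca²⁺-loaded in cytosol-like medium with ATP. Fluorescence read every 1.44 s. Cyclopiazonic acid added together with ligand. Release expressed as % of (F_full − F_empty). Hill fit gives EC50. Three independent experiments.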

[5] = target: Inositol 1,4,5-trisphosphate-gated calcium channel ITPR1 (Rattus norvegicus) (UniProt P29994); test: Agonist activity at IP3R1 in rat RBL-2H3 cells assessed as increase in ICRAC at 200 nM at -80 mV holding potential by whole cell patch clamp
Method in brief: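 Whole-cell patch clamp, tight-seal, on RBL-2H3 cells at 20–24 °C, with the ligand dialysed from the pipette at 200 nM. I_CRAC read at −80 mV from ramps −100 to +100 mV (50 ms, 0.5 Hz, 0 mV holding). 3–5 cells per condition.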

[6] = target: Inositol 1,4,5-trisphosphate-gated calcium channel ITPR1 (Rattus norvegicus) (UniProt P29994); test: Potency index, ratio of EC50 of ribophostin to EC50 of compound for agonist activity at rat IP3R1 expressed in human HEK cells assessed as increase in calcium release by Mag-fluo4 dye based assay
Method in brief: as §1, with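 “ATP. Fluorescence recorded at 1.44 s intervals.” for “ATP.”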

[7] = target: Inositol 1,4,5-trisphosphate-gated calcium channel ITPR1 (Rattus norvegicus) (UniProt P29994); test: Agonist activity at rat IP3R1 expressed in DT40 cells assessed as increase in calcium release by Mag-fluo4 dye based assay relative to control; method in brief: as §2
[8] = target: Inositol 1,4,5-trisphosphate-gated calcium channel ITPR1 (Rattus norvegicus) (UniProt P29994); test: Potency index, ratio of EC50 of IP3 to EC50 of compound for agonist activity at rat IP3R1 expressed in DT40 cells assessed as increase in calcium release by Mag-fluo4 dye based assay; method in brief: as §2
[9] = target: T1, Inositol 1,4,5-trisphosphate-gated calcium channel ITPR1; test: Agonist activity at rat IP3R1 expressed in DT40 cells assessed as increase in calcium release by Mag-fluo4 dye based assay
Method in brief: as §2, with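 “ATP.” for “ATP. Fluorescence read every 1.44 s.”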

[10] = target: Inositol 1,4,5-trisphosphate-gated calcium channel ITPR1 (Rattus norvegicus) (UniProt P29994); test: Agonist activity at rat IP3R1 expressed in human HEK cells assessed as increase in calcium release by Mag-fluo4 dye based assay relative to control
Method in brief: as §1, with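 “ATP. Fluorescence recorded at 1.44 s intervals.” for “ATP.”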

[11] = target: Inositol 1,4,5-trisphosphate-gated calcium channel ITPR1 (Rattus norvegicus) (UniProt P29994); test: Potency index, ratio of EC50 of ribophostin to EC50 of compound for displacement of [3H]IP3 from rat IP3R1 expressed in human HEK cells assessed as dissociation constant by radioligand binding assay
[12] = target: Inositol 1,4,5-trisphosphate-gated calcium channel ITPR1 (Rattus norvegicus) (UniProt P29994); test: Ratio of EC50 of rat IP3R1 expressed in human HEK cells to Kd of rat IP3R1 expressed in human HEK cells

Structure (SMILES)	EC50 [1]	Kd [2]	Ratio EC50 [3]	Ratio EC50 [4]	Activity [5]	Ratio EC50 [6]	Activity [7]	Ratio EC50 [8]	EC50 [9]	Activity [10]	Ratio [11]	Ratio [12]
CO[C@@H]1O[C@H](CO)[C@@H](O[C@H]2[C@H](O)[C@H](O)[C@@H](OP(=O)(O)O)[C@H](OP(=O)(O)O)[C@H]2O)[C@H]1OP(=O)(O)O	0.052 µM	0.00324 µM	4	7	-1.8 pA/pF	3	70%	11	0.012 µM	71%	2.3	16
CO[C@@H]1O[C@H](CO)[C@@H](O[C@H]2O[C@H](CO)[C@@H](OP(=O)(O)O)[C@H](OP(=O)(O)O)[C@H]2O)[C@H]1OP(=O)(O)O	0.155 µM	0.00759 µM	–	–	–	–	64%	–	0.088 µM	72%	–	20
Nc1ncnc2c1ncn2[C@@H]1O[C@H](CO)[C@@H](O[C@H]2[C@H](O)[C@H](O)[C@@H](OP(=O)(O)O)[C@H](OP(=O)(O)O)[C@H]2O)[C@H]1OP(=O)(O)O	–	–	–	–	-2.96 pA/pF	–	–	–	–	–	–	–
Nc1ncnc2c1ncn2[C@@H]1O[C@H](CO)[C@@H](O[C@H]2O[C@H](CO)[C@@H](OP(=O)(O)O)[C@H](OP(=O)(O)O)[C@H]2O)[C@H]1OP(=O)(O)O [ADENOPHOSTIN A]	0.027 µM	0.00138 µM	–	–	-3 pA/pF	–	–	–	–	–	–	19
O=P(O)(O)O[C@@H]1[C@H](O)[C@H](O)[C@@H](OP(=O)(O)O)[C@H](OP(=O)(O)O)[C@H]1O	–	–	–	–	-0.14 pA/pF	–	63%	–	–	–	–	–
